Measurements from ChEMBL document CHEMBL1255444, “In vitro antibacterial activities of JNJ-Q2, a new broad-spectrum fluoroquinolone” (Antimicrob Agents Chemother, 2010).
Values after ≈ are worked out from the molar mass of the structure shown. Active and inactive are the calls of the source. The rule behind the calls is not given here.

Assays:
Staphylococcus aureus [1] = test: Antibacterial activity against methicillin-resistant Staphylococcus aureus isolate OC17042 harboring gyrA S84L/G106D, parC S80F and parE D732N mutant gene assessed as >= 4 fold increase in bactericidal activity by broth microdilution method in presence of 20 ug/ml reserpine; type: functional, organism-based
Staphylococcus aureus [2] = test: Antibacterial activity against methicillin-resistant Staphylococcus aureus isolate OC8530 harboring gyrA S84L and parC I143V mutant gene assessed as >= 4 fold increase in bactericidal activity by broth microdilution method in presence of 20 ug/ml reserpine; type: functional, organism-based
Staphylococcus aureus [3] = test: Antibacterial activity against methicillin-resistant Staphylococcus aureus isolate OC11521 harboring gyrA S84L/S85P, parC E84G mutant gene assessed as >= 4 fold increase in bactericidal activity by broth microdilution method in presence of 20 ug/ml reserpine; type: functional, organism-based
Staphylococcus aureus [4] = test: Antibacterial activity against methicillin-resistant Staphylococcus aureus isolate OC12501 assessed as >= 4 fold increase in bactericidal activity by broth microdilution method in presence of 20 ug/ml reserpine; type: functional, organism-based
Staphylococcus aureus [5] = test: Antibacterial activity against methicillin-resistant Staphylococcus aureus isolate OC8525 harboring wild type quinolone resistance-determining region assessed as >= 4 fold increase in bactericidal activity by broth microdilution method in presence of 20 ug/ml reserpine; type: functional, organism-based
Staphylococcus aureus [6] = test: Antibacterial activity against methicillin-resistant Staphylococcus aureus isolate OC11696 assessed as >= 4 fold increase in bactericidal activity by broth microdilution method in presence of 20 ug/ml reserpine; type: functional, organism-based
Staphylococcus aureus [7] = test: Antibacterial activity against methicillin-resistant Staphylococcus aureus isolate OC4222 harboring gyrA S84L and parC S80F mutant gene assessed as >= 4 fold increase in bactericidal activity by broth microdilution method in presence of 20 ug/ml reserpine; type: functional, organism-based
Staphylococcus aureus [8] = test: Antibacterial activity against methicillin-resistant Staphylococcus aureus isolate OC15425 harboring gyrA S84L and parC S80F mutant gene by agar dilution method; type: functional
Procedure, shortened: (§1)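 MICs for the resistance-selection studies were determined by CLSI agar dilution on Mueller-Hinton medium. For S. pneumoniae the medium was supplemented with 5% lysed horse blood. For MRSA fluctuation-assay strains an arithmetic agar dilution scheme was used for a more precise MIC.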

Staphylococcus aureus [9] = test: Antibacterial activity against methicillin-resistant Staphylococcus aureus isolate OC8525 harboring wild type quinolone resistance-determining region by agar dilution method; type: functional
Procedure, shortened: (§2)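 CLSI agar dilution MIC on cation-adjusted Mueller-Hinton medium. These were the MIC values used for the resistance studies, and CLSI quality-control strains were included as appropriate.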

Staphylococcus aureus [10] = test: Antibacterial activity against methicillin-resistant Staphylococcus aureus by broth microdilution method; type: functional
Procedure, shortened: (§3)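 CLSI M07-A7 broth microdilution MIC. Medium was cation-adjusted Mueller-Hinton broth. For S. pneumoniae it was Mueller-Hinton supplemented with 5% lysed horse blood. CLSI quality-control strains were included as appropriate.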

Proteus mirabilis = test: Antibacterial activity against Proteus mirabilis by broth microdilution method; type: functional
Procedure, shortened: (§4)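 MICs by CLSI M07-A7 broth microdilution in cation-adjusted Mueller-Hinton medium. For S. pneumoniae the medium was supplemented with 5% lysed horse blood. CLSI quality control strains were run alongside as appropriate.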

Streptococcus agalactiae = test: Antibacterial activity against Streptococcus agalactiae by broth microdilution method; type: functional; procedure, shortened: as §4
Citrobacter freundii = test: Antibacterial activity against Citrobacter freundii by broth microdilution method; type: functional; procedure, shortened: as §4
Staphylococcus aureus [11] = test: Antibacterial activity against Staphylococcus aureus […] by broth microdilution method; type: functional; procedure, shortened: as §3
Staphylococcus aureus [12] = test: Antibacterial activity against methicillin-resistant Staphylococcus aureus isolate OC8532 harboring wild type quinolone resistance-determining region by agar dilution method; type: functional; procedure, shortened: as §2
Escherichia coli = test: Antibacterial activity against ciprofloxacin-resistant Escherichia coli by broth microdilution method; type: functional; procedure, shortened: as §3
[13] = tested on: Staphylococcus epidermidis; test: Antibacterial activity against methicillin-resistant Staphylococcus epidermidis by broth microdilution method; type: functional
Pseudomonas aeruginosa = test: Antibacterial activity against Pseudomonas aeruginosa ATCC 27853 by broth microdilution method; type: functional; procedure, shortened: as §4
Streptococcus pneumoniae [14] = test: Antibacterial activity against ciprofloxacin-resistant Streptococcus pneumoniae by broth microdilution method; type: functional; procedure, shortened: as §3
Moraxella catarrhalis = test: Antibacterial activity against Moraxella catarrhalis by broth microdilution method; type: functional; procedure, shortened: as §4
Enterococcus faecalis = test: Antibacterial activity against Enterococcus faecalis ATCC 29212 by broth microdilution method; type: functional; procedure, shortened: as §4
Klebsiella aerogenes = test: Antibacterial activity against Enterobacter aerogenes by broth microdilution method; type: functional; procedure, shortened: as §4
Providencia stuartii = test: Antibacterial activity against Providencia stuartii by broth microdilution method; type: functional; procedure, shortened: as §4
Haemophilus influenzae = test: Antibacterial activity against Haemophilus influenzae by broth microdilution method; type: functional; procedure, shortened: as §4
Enterococcus faecium = test: Antibacterial activity against Enterococcus faecium by broth microdilution method; type: functional; procedure, shortened: as §4
Serratia marcescens = test: Antibacterial activity against Serratia marcescens by broth microdilution method; type: functional; procedure, shortened: as §4
[15] = tested on: Staphylococcus epidermidis; test: Antibacterial activity against methicillin-, ciprofloxacin-resistant Staphylococcus epidermidis by broth microdilution method; type: functional
Staphylococcus aureus [16] = test: Antibacterial activity against methicillin-, ciprofloxacin-resistant Staphylococcus aureus by broth microdilution method; type: functional; procedure, shortened: as §3
[17] = tested on: Staphylococcus epidermidis; test: Antibacterial activity against methicillin-susceptible Staphylococcus epidermidis by broth microdilution method; type: functional
[18] = Antibacterial activity against Streptococcus sp. group C by broth microdilution method; type: functional
Procedure, shortened: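 MICs by broth microdilution following CLSI M07-A7 in cation-adjusted Mueller-Hinton medium, using isolates from the J&JPRD culture collection. CLSI quality control strains were included as appropriate.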

Staphylococcus aureus [19] = test: Antibacterial activity against methicillin-resistant Staphylococcus aureus isolate OC11150 harboring gyrA S84L and parC S80Y mutant gene by agar dilution method; type: functional; procedure, shortened: as §1
Streptococcus pyogenes = test: Antibacterial activity against Streptococcus pyogenes by broth microdilution method; type: functional; procedure, shortened: as §4
Streptococcus pneumoniae [20] = test: Antibacterial activity against Streptococcus pneumoniae ATCC 49619 by broth microdilution method; type: functional; procedure, shortened: as §4

In the case of `CC[n+]1c(-c2ccccc2)c2cc(N)ccc2c2ccc(N)cc21`, the Activity (Staphylococcus aureus [1]) is reported as “Active”, the Activity (Staphylococcus aureus [2]) is reported as “Active” and the Activity (Staphylococcus aureus [3]) is reported as “Active”. The Activity (Staphylococcus aureus [4]) was “Active”, the Activity (Staphylococcus aureus [5]) was “Active” and the Activity (Staphylococcus aureus [6]) was “Active”. The Activity (Staphylococcus aureus [7]) was “Active”.
For `CCn1cc(C(=O)O)c(=O)c2cc(F)c(N3CCNCC3)cc21`, the Activity (Staphylococcus aureus [1]) was “Active”, the Activity (Staphylococcus aureus [2]) was “Active” and the Activity (Staphylococcus aureus [3]) was “Active”. The Activity (Staphylococcus aureus [4]) was “Active”, the Activity (Staphylococcus aureus [5]) was “Active” and the Activity (Staphylococcus aureus [6]) was “Active”. For the same molecule, the Activity (Staphylococcus aureus [7]) was “Active”.
`O=C(O)c1cn(C2CC2)c2cc(N3CCNCC3)c(F)cc2c1=O` [CIPROFLOXACIN] gave an MIC (Staphylococcus aureus [8]) of 12 µg/mL (≈ 36.2 µM), an MIC (Staphylococcus aureus [9]) of 3 µg/mL (≈ 9.05 µM) and an MIC50 (Staphylococcus aureus [10]) of 16 µg/mL (≈ 48.3 µM). It also gave an MIC90 (Staphylococcus aureus [10]) of over 32 µg/mL, an MIC50 (Proteus mirabilis) of 0.03 µg/mL (≈ 0.0905 µM) and an MIC90 (Proteus mirabilis) of 0.06 µg/mL (≈ 0.181 µM). The MIC50 (Streptococcus agalactiae) was 1 µg/mL (≈ 3.02 µM), the MIC90 (Streptococcus agalactiae) was 1 µg/mL (≈ 3.02 µM) and the MIC50 (Citrobacter freundii) was 2 µg/mL (≈ 6.04 µM). The MIC90 (Citrobacter freundii) was over 4 µg/mL, the MIC50 (Staphylococcus aureus [11]) was 16 µg/mL (≈ 48.3 µM) and the MIC90 (Staphylococcus aureus [11]) was over 32 µg/mL. The MIC (Staphylococcus aureus [12]) was 0.6 µg/mL (≈ 1.81 µM), the MIC50 (Escherichia coli) was 64 µg/mL (≈ 193 µM) and the MIC90 (Escherichia coli) was 256 µg/mL (≈ 773 µM). The MIC50 [13] was 16 µg/mL (≈ 48.3 µM), the MIC90 [13] was 64 µg/mL (≈ 193 µM) and the MIC50 (Pseudomonas aeruginosa) was 0.25 µg/mL (≈ 0.754 µM). The MIC90 (Pseudomonas aeruginosa) was 0.5 µg/mL (≈ 1.51 µM), the MIC50 (Streptococcus pneumoniae [14]) was 32 µg/mL (≈ 96.6 µM) and the MIC90 (Streptococcus pneumoniae [14]) was 64 µg/mL (≈ 193 µM). The MIC50 (Moraxella catarrhalis) was 0.06 µg/mL (≈ 0.181 µM), the MIC90 (Moraxella catarrhalis) was 0.06 µg/mL (≈ 0.181 µM) and the MIC50 (Enterococcus faecalis) was 1 µg/mL (≈ 3.02 µM). For the same molecule, the MIC90 (Enterococcus faecalis) was over 16 µg/mL, the MIC50 (Klebsiella aerogenes) was 0.03 µg/mL (≈ 0.0905 µM) and the MIC90 (Klebsiella aerogenes) was 0.03 µg/mL (≈ 0.0905 µM). It also gave an MIC50 (Providencia stuartii) of 32 µg/mL (≈ 96.6 µM), an MIC90 (Providencia stuartii) of 64 µg/mL (≈ 193 µM) and an MIC (Haemophilus influenzae) of 8 ng/mL (≈ 0.0241 µM). For the same molecule, the MIC50 (Haemophilus influenzae) was 8 ng/mL (≈ 0.0241 µM), the MIC90 (Haemophilus influenzae) was 0.015 µg/mL (≈ 0.0453 µM) and the MIC50 (Enterococcus faecium) was 4 µg/mL (≈ 12.1 µM). For the same molecule, the MIC90 (Enterococcus faecium) was over 16 µg/mL, the MIC50 (Serratia marcescens) was 0.12 µg/mL (≈ 0.362 µM) and the MIC90 (Serratia marcescens) was 0.25 µg/mL (≈ 0.754 µM). The MIC50 [15] was 64 µg/mL (≈ 193 µM), the MIC90 [15] was 128 µg/mL (≈ 386 µM) and the MIC50 (Staphylococcus aureus [16]) was over 32 µg/mL. It also gave an MIC90 (Staphylococcus aureus [16]) of 32 µg/mL (≈ 96.6 µM), an MIC50 [17] of 0.25 µg/mL (≈ 0.754 µM) and an MIC90 [17] of 0.5 µg/mL (≈ 1.51 µM). It also gave an MIC50 [18] of 0.25 µg/mL (≈ 0.754 µM), an MIC90 [18] of 1 µg/mL (≈ 3.02 µM) and an MIC (Staphylococcus aureus [19]) of 12 µg/mL (≈ 36.2 µM). The MIC50 (Streptococcus pyogenes) was 0.5 µg/mL (≈ 1.51 µM) and the MIC90 (Streptococcus pyogenes) was 1 µg/mL (≈ 3.02 µM).
`CC[C@H]1OC(=O)[C@H](C)[C@@H](O[C@H]2C[C@@](C)(OC)[C@@H](O)[C@H](C)O2)[C@H](C)[C@@H](O[C@@H]2O[C@H](C)C[C@H](N(C)C)[C@H]2O)[C@](C)(O)C[C@@H](C)C(=O)[C@H](C)[C@@H](O)[C@]1(C)O` [ERYTHROMYCIN] gave an MIC50 (Streptococcus pneumoniae [20]) of 0.06 µg/mL (≈ 0.0818 µM) and an MIC90 (Streptococcus pneumoniae [20]) of 16 µg/mL (≈ 21.8 µM).
